Results collected from several papers.
Lines come from different studies, so protocols differ.
Target: Sodium-dependent noradrenaline transporter (SLC6A2, Homo sapiens, UniProt P23975)

With `O[C@@H]1[C@H](O)[C@@H]2C[C@@H]2[C@H]1n1cnc2c(NCCc3ccccc3)nc(C#Cc3ccccc3Cl)nc21` the inhibition was 24% (ligand displacement; radioligand; 10 µM).
For `CCCNc1nc2ccccc2n1Cc1ccc(Cl)cc1`, the inhibition was 21.9% (ligand displacement; 10 µM).
With `O=C(Nc1ccc(S(=O)(=O)N2CCC(Cl)CC2)cc1)c1ccc([N+](=O)[O-])o1` the inhibition was 28% (ligand displacement; radioligand; 10 µM).
The inhibition of `Clc1ccc(C(c2ccc(Cl)cc2)c2nnnn2CCCN2CCC(CCCc3ccccc3)CC2)cc1` is reported as 10.8% (transporter uptake; inhibitor; HEK293; 1 µM).
For `COc1ccc(-n2nc(OCCCN3CCCCC3)ccc2=O)cc1`, the inhibition was 18.5% (ligand displacement; 1 µM).
`Nc1ccc(-c2ccncc2)cc1NC(=O)N1CCCC1` has an inhibition of 15% (cell-free assay; 10 µM).
For `Clc1ccc(C(c2ccc(Cl)cc2)c2nnnn2CCCCN2CCC(Cc3ccccc3)CC2)cc1`, the inhibition was 68.8% (transporter uptake; inhibitor; HEK293; 1 µM).
For `O=C(c1ccc(Cl)cc1)N(Cc1ccccc1)C1CCCCC1`, the inhibition was 14.9% (cell-free assay; 10 µM).
The inhibition of `Clc1ccc(C(c2ccc(Cl)cc2)c2nnnn2CCCN2CCC(Cc3ccccc3)CC2)cc1` is reported as 8.36% (transporter uptake; inhibitor; HEK293; 1 µM).
`CCN(Cc1ccccc1C(F)(F)F)C(=O)C1CCN(S(=O)(=O)c2ccc3[nH]ncc3c2)CC1` gave an inhibition of 20% (ligand displacement; radioligand; 10 µM).
`O[C@@H]1[C@H](O)[C@@H]2C[C@@H]2[C@H]1n1cnc2c(NCc3cccc(Cl)c3)ncnc21` gave an inhibition of 35% (ligand displacement; radioligand; 10 µM).
`c1ccc(C2CCN(CCCCn3nnnc3C(c3ccccc3)c3ccccc3)CC2)cc1` gave an inhibition of 66.3% (transporter uptake; inhibitor; HEK293; 1 µM).
